Assay [1] deals with Matrix metalloproteinase-14 (Homo sapiens, UniProt P50281). Nature of the assay: Inhibition of Matrix metalloprotease-14. The method, boiled down: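 Catalytic-domain MMP-14 stock (10 μM) activated with trypsin (5 μg/mL) for 20 min at 25 °C, then quenched with soybean trypsin inhibitor (50 μg/mL). Run in Tris buffer pH 7.5 (100 mM Tris, 100 mM NaCl, 10 mM CaCl₂, 0.16% Brij 35) with 1 nM enzyme and 10 μM Mca-Pro-Leu-Gly-Leu-Dpa-Ala-Arg-NH₂ (final). Fluorogenic cleavage read; IC50 derived.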

For assay [2], the target named is Matrix metalloproteinase-9 (Homo sapiens, UniProt P14780). Nature of the assay: Inhibition of human matrix metalloprotease-9 (MMP-9). The method, boiled down:
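Human catalytic-domain MMP-9 stock (1 μM) activated with 1 mM APMA for 1 h at 37 °C. Assayed at 1 nM enzyme in Tris buffer pH 7.5 (100 mM Tris, 100 mM NaCl, 10 mM CaCl₂, 0.16% Brij 35) with ≤1% DMSO. Inhibitor preincubated 15 min at 37 °C, then 5 μM Mca-Arg-Pro-Lys-Pro-Tyr-Ala-Nva-Trp-Met-Lys(Dnp)-NH₂ added for 1 h at 37 °C. Fluorescence read at ex 328/em 393 nm; IC50 taken from dose–response.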

A further assay deals with Stromelysin-1 (Homo sapiens, UniProt P08254).
Another assay has as its target T1, Matrilysin (Homo sapiens, UniProt P09237).
T1 sequence (P09237 whole entry): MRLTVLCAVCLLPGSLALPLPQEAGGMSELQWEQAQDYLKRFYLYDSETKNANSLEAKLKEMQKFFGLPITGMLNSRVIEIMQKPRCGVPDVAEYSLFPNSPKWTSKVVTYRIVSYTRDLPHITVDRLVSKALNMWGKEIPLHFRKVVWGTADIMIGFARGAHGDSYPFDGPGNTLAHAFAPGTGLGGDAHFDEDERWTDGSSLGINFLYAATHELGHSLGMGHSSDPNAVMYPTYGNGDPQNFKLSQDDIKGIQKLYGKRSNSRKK
Nature of the assay: Inhibition of human matrix metalloprotease-7 (MMP-7).

We go through two molecules from ChEMBL document CHEMBL1144897, “A potent, selective inhibitor of matrix metalloproteinase-3 for the topical treatment of chronic dermal ulcers” (J Med Chem, 2003).

Chain of Matrix metalloproteinase-9 (P14780 whole entry): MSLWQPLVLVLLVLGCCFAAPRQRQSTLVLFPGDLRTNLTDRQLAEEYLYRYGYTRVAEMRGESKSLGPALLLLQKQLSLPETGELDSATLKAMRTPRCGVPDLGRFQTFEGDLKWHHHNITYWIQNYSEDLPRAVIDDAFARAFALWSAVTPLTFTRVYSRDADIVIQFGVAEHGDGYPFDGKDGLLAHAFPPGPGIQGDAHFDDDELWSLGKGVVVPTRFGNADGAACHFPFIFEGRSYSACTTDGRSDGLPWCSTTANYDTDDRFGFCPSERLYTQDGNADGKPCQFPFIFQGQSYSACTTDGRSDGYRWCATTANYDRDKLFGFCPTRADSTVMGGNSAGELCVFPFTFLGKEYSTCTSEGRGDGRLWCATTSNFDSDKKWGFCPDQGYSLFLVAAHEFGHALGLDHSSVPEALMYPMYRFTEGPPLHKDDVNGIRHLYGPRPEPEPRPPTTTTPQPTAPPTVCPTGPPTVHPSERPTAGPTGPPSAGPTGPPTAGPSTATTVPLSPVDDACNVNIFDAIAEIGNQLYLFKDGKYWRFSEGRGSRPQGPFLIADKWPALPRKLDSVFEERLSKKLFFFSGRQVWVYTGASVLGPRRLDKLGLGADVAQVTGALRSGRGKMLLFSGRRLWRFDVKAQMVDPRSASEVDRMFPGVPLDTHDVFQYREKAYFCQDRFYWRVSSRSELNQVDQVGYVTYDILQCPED
Chain of Stromelysin-1 (P08254 whole entry): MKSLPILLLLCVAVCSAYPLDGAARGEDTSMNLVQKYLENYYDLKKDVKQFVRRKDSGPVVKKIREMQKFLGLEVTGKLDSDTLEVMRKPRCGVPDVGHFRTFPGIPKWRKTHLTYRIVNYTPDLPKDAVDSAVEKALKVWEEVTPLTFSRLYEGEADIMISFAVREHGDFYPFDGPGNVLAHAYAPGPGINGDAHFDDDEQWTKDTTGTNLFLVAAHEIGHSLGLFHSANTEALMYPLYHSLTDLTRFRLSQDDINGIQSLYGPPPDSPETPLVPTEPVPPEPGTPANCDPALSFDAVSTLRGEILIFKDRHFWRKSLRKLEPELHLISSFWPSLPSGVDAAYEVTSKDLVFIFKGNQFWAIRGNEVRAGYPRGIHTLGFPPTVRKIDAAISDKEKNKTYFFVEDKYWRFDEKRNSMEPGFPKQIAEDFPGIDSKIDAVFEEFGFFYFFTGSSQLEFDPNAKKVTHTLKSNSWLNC

For the molecule `CNC(=O)[C@H](Cc1ccccc1)NC(=O)[C@H](CC(C)C)[C@H](CSc1cccs1)C(=O)NO` [BATIMASTAT], the IC50 amounted to 0.0046 µM in assay [1] and 0.0006 µM in assay [2].
For the molecule `CNC(=O)[C@H](Cc1ccc(OC)cc1)NC(=O)[C@@H](CC(=O)NO)CC(C)C`, the IC50 against Stromelysin-1 and against Matrilysin was 0.03 µM throughout.

In general, IC50 refers to the concentration that inhibits the measured activity by half. High values mean a need for much substance, low ones inhibition by little substance.
